In ChEMBL document CHEMBL4007420, “Structural Optimization and Pharmacological Evaluation of Inhibitors Targeting Dual-Specificity Tyrosine Phosphorylation-Regulated Kinases (DYRK) and CDC-like kinases (CLK) in Glioblastoma” (J Med Chem, 2017):
pEC50, pIC50: −log10 of the molar value. Activity calls are given as the source filed them. No cut-off for these calls is given here.

Assays:
U-251 [1] = test: Antimigratory activity in human U251 cells assessed as velocity of migration at 5 uM measured up to 20 hrs by wound scratch assay (reference value: 2159 to 2653 micrometer/hr); assay type: functional
Method in brief: (§1)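 Wound-healing migration assay: cell movement across the wound is measured as velocity (µm/h). Compounds were tested at 0, 1.0, 5.0 and 10.0 µM. Values are mean ± SEM of 3 independent experiments.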

Homo sapiens = species on record: Homo sapiens; test: Inhibition of tubulin (unknown origin) polymerization
[2] = biological target: T1, Dual specificity tyrosine-phosphorylation-regulated kinase 2 (Homo sapiens) (UniProt Q92630); test: Stabilization of DYRK2 in human U251 cell lysate at 10 uM preincubated for 1 hr followed by incubation at 40 to 70 degreeC for 3 mins by cellular thermal shift assay
T1 sequence (whole entry): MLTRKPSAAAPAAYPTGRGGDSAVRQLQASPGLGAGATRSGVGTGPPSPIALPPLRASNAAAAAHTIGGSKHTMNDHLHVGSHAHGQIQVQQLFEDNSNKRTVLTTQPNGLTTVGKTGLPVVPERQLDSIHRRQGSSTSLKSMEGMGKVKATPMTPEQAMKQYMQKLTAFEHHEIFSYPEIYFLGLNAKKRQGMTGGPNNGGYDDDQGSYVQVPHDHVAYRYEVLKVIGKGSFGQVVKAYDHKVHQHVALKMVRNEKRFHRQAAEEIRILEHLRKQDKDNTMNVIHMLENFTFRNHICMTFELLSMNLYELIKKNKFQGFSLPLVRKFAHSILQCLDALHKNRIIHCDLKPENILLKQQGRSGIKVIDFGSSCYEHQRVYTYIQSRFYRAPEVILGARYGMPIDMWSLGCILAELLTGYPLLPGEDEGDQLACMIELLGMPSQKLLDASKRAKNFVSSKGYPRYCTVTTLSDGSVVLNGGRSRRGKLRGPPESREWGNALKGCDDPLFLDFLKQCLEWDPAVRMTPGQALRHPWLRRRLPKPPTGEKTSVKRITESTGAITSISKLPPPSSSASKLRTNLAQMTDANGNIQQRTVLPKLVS

A 172 [3] = test: Antimigratory activity in human A172 cells assessed as velocity of migration at 1 uM measured up to 20 hrs by wound scratch assay (reference value: 2650 to 3123 micrometer/hr); assay type: functional; method in brief: as §1
A 172 [4] = test: Antiinvasive activity in human A172 cells assessed as velocity of invasion at 10 uM measured up to 20 hrs by matrigel assay (reference value: 2659 to 3047 micrometer/hr); assay type: functional
U-251 [5] = test: Antimigratory activity in human U251 cells at 5 uM measured up to 20 hrs by wound scratch assay; assay type: functional; conditions: U-251, 20 h; method in brief: as §1
[6] = Cytotoxicity against patient-derived SJH1 cells assessed as reduction in cell viability after 3 days by Alamar blue assay; assay type: functional, cell-based; conditions: Homo sapiens, SJH1, 72 h
Method in brief: (§2)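 The patient-derived glioblastoma lines were grown as stem cells under defined conditions to keep the phenotype and genotype of the resected tumours. Viability after treatment was read with Alamar blue.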

[7] = biological target: T2, Dual specificity tyrosine-phosphorylation-regulated kinase 1A (Homo sapiens, UniProt Q13627); test: Inhibition of DYRK1A in human U251 cell lysate assessed as EGF induced EGFR degradation at 2.5 uM by measuring basal EGFR half life in presence of cycloheximide by Western blot analysis (reference value: 25.6 +/- 7.6 min)
Method in brief: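 U251 cells were pretreated with 2.5 µM compound or DMSO for 4 h, then given cycloheximide (30 µg/mL, 1 h). EGF (100 ng/mL) was added for 0–120 min. EGFR was detected by Western blot, normalized to β-actin and expressed as % of 0 min. Half-life came from non-linear regression, as mean ± SEM of 3 independent experiments.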

U-251 [8] = test: Anticlonogenic activity against human U251 cells after 10 to 12 days by toluidine blue staining based assay; assay type: functional, cell-based
Method in brief: (§3)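 Cells were exposed to compound for 10 days, then colonies were fixed, stained with Toluidine Blue and counted. […] Values are mean ± SEM of 3 independent experiments, each in duplicate, with one-way ANOVA and Dunnett's test against vehicle.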

A 172 [9] = test: Antimigratory activity in human A172 cells assessed as velocity of migration at 5 uM measured up to 20 hrs by wound scratch assay (reference value: 2650 to 3123 micrometer/hr); assay type: functional; method in brief: as §1
[10] = Cytotoxicity against patient-derived WK1 cells assessed as reduction in cell viability after 5 days by Alamar blue assay; assay type: functional, cell-based; conditions: Homo sapiens, WK1, 120 h; method in brief: as §2
[11] = biological target: Dual specificity tyrosine-phosphorylation-regulated kinase 1B (Homo sapiens, UniProt Q9Y463); test: Inhibition of DYRK1B (unknown origin) using woodtide as substrate after 40 mins in presence of [gamma-33P]ATP by microbeta scintillation counting
[12] = biological target: T2, Dual specificity tyrosine-phosphorylation-regulated kinase 1A; test: Inhibition of DYRK1A (unknown origin) using woodtide as substrate after 10 mins in presence of [gamma-33P]ATP by microbeta scintillation counting
[13] = biological target: Mitogen-activated protein kinase 14 (Homo sapiens) (UniProt Q16539); test: Stabilization of MAPK p38alpha in human U251 cell lysate at 10 uM preincubated for 1 hr followed by incubation at 40 to 70 degreeC for 3 mins by cellular thermal shift assay
U-251 [14] = test: Antiinvasive activity in human U251 cells measured up to 20 hrs by matrigel assay; assay type: functional, cell-based
[15] = biological target: T3, Dual specificity protein kinase CLK1 (Homo sapiens, UniProt P49759); test: Stabilization of CLK1 in human U251 cell lysate at 10 uM preincubated for 1 hr followed by incubation at 40 to 70 degreeC for 3 mins by cellular thermal shift assay
Target sequence in this assay (P49759 whole entry, looked up): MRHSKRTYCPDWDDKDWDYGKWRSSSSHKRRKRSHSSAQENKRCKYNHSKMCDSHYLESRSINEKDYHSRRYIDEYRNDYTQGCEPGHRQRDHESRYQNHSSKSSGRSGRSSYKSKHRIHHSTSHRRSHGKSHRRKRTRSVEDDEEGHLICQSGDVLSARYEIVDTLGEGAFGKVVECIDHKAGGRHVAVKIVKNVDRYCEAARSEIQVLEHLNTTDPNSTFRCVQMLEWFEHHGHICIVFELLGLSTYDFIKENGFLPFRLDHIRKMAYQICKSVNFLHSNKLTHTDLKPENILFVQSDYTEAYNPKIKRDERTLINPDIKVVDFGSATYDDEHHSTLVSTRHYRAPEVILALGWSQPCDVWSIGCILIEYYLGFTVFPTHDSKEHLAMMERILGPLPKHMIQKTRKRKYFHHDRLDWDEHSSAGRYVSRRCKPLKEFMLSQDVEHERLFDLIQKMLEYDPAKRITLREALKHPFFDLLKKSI

RN1 = test: (§4) Anticlonogenic activity against patient-derived RN1 cells after 10 to 12 days by toluidine blue staining based assay; assay type: functional, cell-based; conditions: Homo sapiens; method in brief: as §3
[16] = as §4; assay type: functional, cell-based, Homo sapiens; method in brief: as §3
A 172 [17] = test: Antimigratory activity in human A172 cells at 5 uM measured up to 20 hrs by wound scratch assay; assay type: functional; conditions: A 172, 20 h; method in brief: as §1
[18] = Cytotoxicity against patient-derived JK2 cells assessed as reduction in cell viability after 3 days by Alamar blue assay; assay type: functional, cell-based; conditions: Homo sapiens, JK2, 72 h; method in brief: as §2
U-251 [19] = test: Antiinvasive activity in human U251 cells assessed as velocity of invasion at 10 uM measured up to 20 hrs by matrigel assay (reference value: 1151 to 1710 micrometer/hr); assay type: functional
A 172 [20] = test: Antiinvasive activity in human A172 cells assessed as velocity of invasion at 5 uM measured up to 20 hrs by matrigel assay (reference value: 2659 to 3047 micrometer/hr); assay type: functional
[21] = Antimigratory activity in patient-derived RN1 cells assessed as velocity of migration at 5 uM measured up to 20 hrs by wound scratch assay (reference value: 937 to 1174 micrometer/hr); assay type: functional, Homo sapiens; method in brief: as §1
[22] = Antimigratory activity in patient-derived RN1 cells assessed as velocity of migration at 1 uM measured up to 20 hrs by wound scratch assay (reference value: 937 to 1174 micrometer/hr); assay type: functional, Homo sapiens; method in brief: as §1
[23] = biological target: T3, Dual specificity protein kinase CLK1; test: Inhibition of CLK1 (unknown origin) using KKGRSRSRSRSRSR as substrate after 40 mins in presence of [gamma-33P]ATP by microbeta scintillation counting
Method in brief: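 CLK1 was assayed with RS peptide substrate at 100 µM ATP.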
Target sequence in this assay (P49759 whole entry): as the sequence (P49759 whole entry, looked up) above

Sequence of Mitogen-activated protein kinase 14 (Homo sapiens) (Q16539 whole entry): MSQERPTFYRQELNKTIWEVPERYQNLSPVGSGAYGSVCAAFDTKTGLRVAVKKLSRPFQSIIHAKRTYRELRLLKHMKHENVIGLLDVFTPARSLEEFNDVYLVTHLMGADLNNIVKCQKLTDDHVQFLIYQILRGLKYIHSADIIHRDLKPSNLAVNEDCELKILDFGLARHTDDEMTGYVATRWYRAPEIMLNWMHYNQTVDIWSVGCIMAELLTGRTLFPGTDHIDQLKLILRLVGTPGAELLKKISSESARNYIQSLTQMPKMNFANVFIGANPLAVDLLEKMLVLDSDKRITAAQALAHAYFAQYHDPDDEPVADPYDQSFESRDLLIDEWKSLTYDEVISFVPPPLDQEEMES
Sequence of Dual specificity tyrosine-phosphorylation-regulated kinase 1B (Q9Y463 whole entry): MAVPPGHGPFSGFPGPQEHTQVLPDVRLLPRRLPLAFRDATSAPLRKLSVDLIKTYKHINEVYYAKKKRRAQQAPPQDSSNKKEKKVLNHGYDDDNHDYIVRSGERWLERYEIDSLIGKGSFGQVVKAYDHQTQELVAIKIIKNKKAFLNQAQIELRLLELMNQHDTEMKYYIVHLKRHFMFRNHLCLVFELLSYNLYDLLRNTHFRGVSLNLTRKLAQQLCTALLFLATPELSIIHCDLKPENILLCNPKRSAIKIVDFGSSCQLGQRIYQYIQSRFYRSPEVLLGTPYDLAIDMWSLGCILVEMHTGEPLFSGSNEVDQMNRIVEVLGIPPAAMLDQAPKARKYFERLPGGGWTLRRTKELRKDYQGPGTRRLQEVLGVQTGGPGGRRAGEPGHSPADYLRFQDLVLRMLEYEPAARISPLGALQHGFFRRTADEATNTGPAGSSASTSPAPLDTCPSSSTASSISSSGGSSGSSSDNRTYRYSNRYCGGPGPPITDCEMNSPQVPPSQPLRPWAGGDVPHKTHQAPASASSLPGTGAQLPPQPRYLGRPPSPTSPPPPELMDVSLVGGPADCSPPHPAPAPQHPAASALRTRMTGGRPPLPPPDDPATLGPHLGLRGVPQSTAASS

- inhibition (Homo sapiens): inactive
- Activity [2]: Active
- T1/2 [7]: 11.3 min
- pEC50 (U-251 [8]): 6.74
- pIC50 [11]: 7.49
- pIC50 [12]: 7.37
- Activity [13]: inactive
- Activity [15]: Active
- pEC50 [16]: 6.10
- pIC50 [23]: 7.47
SMILES: Nc1ccc(-c2cnc3[nH]cc(-c4ccc(O)cc4)c3c2)cc1
- Activity (U-251 [1]): 127 um/hr
- Activity (A 172 [3]): 2828 um/hr
- Activity (A 172 [4]): 714 um/hr
- inhibition at 5 µM (U-251 [5]): > 75%
- pEC50 [6]: 5.49
- Activity (A 172 [9]): 728 um/hr
- pEC50 [10]: 6.05
- inhibition (U-251 [14]): Dose-dependent effect
- Activity (RN1): Dose-dependent effect
- inhibition at 5 µM (A 172 [17]): > 75%
- pEC50 [18]: 5.10
- Activity (U-251 [19]): -149 um/hr
- Activity (A 172 [20]): 1538 um/hr
- Activity [21]: 118 um/hr
- Activity [22]: 355 um/hr
